Results from ChEMBL document CHEMBL1821604, “Anticancer activity and cDNA microarray studies of a (RS)-1,2,3,5-tetrahydro-4,1-benzoxazepine-3-yl]-6-chloro-9H-purine, and an acyclic (RS)-O,N-acetalic 6-chloro-7H-purine” (Eur J Med Chem, 2011).

Key:
[1] = Therapeutic index, ratio of IC50 for human MCF10A cells to IC50 for human MCF7 cells; format: cell-based; conditions: MCF10A cells (normal) versus MCF7 cells (cancer), read-out: Ratio IC50
Method in brief: (§1)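 Each cell line grown in DMEM with 10% FBS, 37 °C, 5% CO₂. Cells seeded and allowed 24 h, then drug added in medium (≤0.1% v/v DMSO). Medium and drug renewed at day 3, cells kept 3 more days. Sulforhodamine-B read at 492 nm. IC₅₀ taken from semilog dose-response curves by linear interpolation, triplicate wells, at least twice. Index = IC₅₀ normal line / IC₅₀ cancer line.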

[2] = Therapeutic index, ratio of IC50 for rat IEC-6 cells to IC50 for human HT-29 cells; format: cell-based; conditions: IEC-6 cells (normal) versus HT-29 cells (cancer), read-out: Ratio IC50; method in brief: as §1
[3] = Cytotoxicity against rat IEC-6 cells after 6 days by SRB colorimetric assay; format: cell-based; conditions: IEC-6, 144 h
MCF-10A = assay: Cytotoxicity against human MCF10A cells after 6 days by SRB colorimetric assay; format: cell-based; conditions: 144 h
HT-29 = assay: Cytotoxicity against human HT-29 cells after 6 days by SRB colorimetric assay; format: functional, cell-based; conditions: HT-29, 144 h
MCF7 = assay: Induction of apoptosis in human MCF7 cells at IC50 after 48 hrs using annexin V-FITC staining by flow cytometry; format: functional

Row | Structure (SMILES) | selectivity ratio [1] | selectivity ratio [2] | IC50 [3] | IC50 (MCF-10A) | IC50 (HT-29) | Activity (MCF7)
1 | O=c1[nH]cc(F)c(=O)[nH]1 [FLUOROURACIL] | 0.17 | 0.61 | 660 nM | 730 nM | 1080 nM | –
2 | CC(=O)O[C@H]1C(=O)[C@@]2(C)[C@H]([C@H](OC(=O)c3ccccc3)[C@]3(O)C[C@H](OC(=O)[C@H](O)[C@@H](NC(=O)c4ccccc4)c4ccccc4)C(C)=C1C3(C)C)[C@]1(OC(C)=O)CO[C@@H]1C[C@@H]2O [PACLITAXEL] | – | – | – | – | – | 43%
